Active and inactive are the calls of the source. The calls are words filed in the database; no cut-off is given here.
tested on: not listed separately; assay: Inhibition of Mycobacterium tuberculosis TMPK expressed in Escherichia coli BLi5 using dTMP as substrate in presence of ATP by spectrophotometric based LDH/PK/nucleoside diphosphate kinase enzyme coupled assay
Method in brief: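 Wild-type enzyme from pHL50 in E. coli BLi5, purified by Blue-Sepharose then gel filtration. IC50 fit to four-parameter logistic of % inhibition.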

Q: Which IC50 does the source give for `COc1ccc(CN2CCC(n3cc(C)c(=O)[nH]c3=O)CC2)cc1` here?
A: 113 µM

Q: Which IC50 does the source give for `Cc1cn(C2CN(Cc3cccc(Oc4ccccc4)c3)C2)c(=O)[nH]c1=O` here?
A: 944 µM

Q: For `Cc1cn(C2CCN(Cc3ccncc3)CC2)c(=O)[nH]c1=O`, which IC50 is on record?
A: 49 µM

Q: With `Cc1cn(C2CCN(Cc3ccoc3)CC2)c(=O)[nH]c1=O` as the compound, how does the IC50 read?
A: 254 µM

Q: With `Cc1cn(C2CCN(Cc3ccc(C#N)cc3)CC2)c(=O)[nH]c1=O` as the compound, how does the IC50 read?
A: 35 µM

Q: For `Cc1cn(C2CCN(Cc3cncc4ccccc34)CC2)c(=O)[nH]c1=O`, which IC50 is on record?
A: 25 µM

Q: Which IC50 does the source give for `Cc1cn(C2CCN(Cc3cccc(C(=O)O)n3)CC2)c(=O)[nH]c1=O` here?
A: 143 µM

Q: For `Cc1cn(C2CCN(CCc3cccc(Oc4ccccc4)c3)CC2)c(=O)[nH]c1=O`, which IC50 is on record?
A: 11 µM

Q: Which IC50 does the source give for `Cc1cn(C2CCN(Cc3nccc4ccccc34)CC2)c(=O)[nH]c1=O` here?
A: 27 µM

Q: Which IC50 does the source give for `Cc1ccc(CN2CCC(n3cc(C)c(=O)[nH]c3=O)CC2)cc1` here?
A: 168 µM

Q: Which IC50 does the source give for `Cc1cn(C2CCN(Cc3ccco3)CC2)c(=O)[nH]c1=O` here?
A: 114 µM

Q: Which IC50 does the source give for `Cc1cn(C2CCN(Cc3cccnc3)CC2)c(=O)[nH]c1=O` here?
A: 75 µM

Q: With `Cc1cn(C2CCN(Cc3ccccc3)CC2)c(=O)[nH]c1=O` as the compound, how does the IC50 read?
A: 138 µM

Q: With `Cc1cn(C2CCN(Cc3cc4ccccc4cn3)CC2)c(=O)[nH]c1=O` as the compound, how does the IC50 read?
A: 26 µM

Q: For `Cc1cn(C2CN(CCCc3cccc(Oc4ccccc4)c3)C2)c(=O)[nH]c1=O`, which IC50 is on record?
A: 1140 µM

Q: With `Cc1cn(C2CCN(CC3CCCCC3)CC2)c(=O)[nH]c1=O` as the compound, how does the IC50 read?
A: 1120 µM

Q: For `Cc1cn(C2CCN(Cc3cc(Oc4ccccc4)c4ccc(Cl)cc4n3)CC2)c(=O)[nH]c1=O`, which IC50 is on record?
A: 1.8 µM

Q: For `Cc1cn(C2CCN(Cc3cccc4ccccc34)CC2)c(=O)[nH]c1=O`, which IC50 is on record?
A: 38 µM

Q: Which IC50 does the source give for `Cc1cn(C2CCN(Cc3ccc(Cl)cc3)CC2)c(=O)[nH]c1=O` here?
A: 40 µM

Q: With `Cc1cn(C2CCN(C(=O)c3cccc(Oc4ccccc4)c3)CC2)c(=O)[nH]c1=O` as the compound, how does the IC50 read?
A: 235 µM

Q: Which IC50 does the source give for `Cc1cn(CC2CCN(Cc3ccc(Oc4ccccc4)cc3)CC2)c(=O)[nH]c1=O` here?
A: > 2000 µM

Q: Which IC50 does the source give for `Cc1cn(C2CCN(Cc3cnc4ccccc4c3)CC2)c(=O)[nH]c1=O` here?
A: 17 µM

Q: For `Cc1cn(C2CCN(Cc3ccc(C(=O)O)cc3)CC2)c(=O)[nH]c1=O`, which IC50 is on record?
A: 141 µM

Q: Which IC50 does the source give for `Cc1cn(C2CCN(Cc3ccc(Oc4ccccc4)cc3)CC2)c(=O)[nH]c1=O` here?
A: 29 µM

Q: Which IC50 does the source give for `Cc1cn(C2CN(CCc3cccc(Oc4ccccc4)c3)C2)c(=O)[nH]c1=O` here?
A: 1910 µM

Q: With `Cc1cn(C2CCN(Cc3cccc(Oc4ccccc4)c3)CC2)c(=O)[nH]c1=O` as the compound, how does the IC50 read?
A: 6.1 µM

Q: With `Cc1cn(C2CCN(Cc3cc4ccccc4o3)CC2)c(=O)[nH]c1=O` as the compound, how does the IC50 read?
A: 23 µM

Q: With `Cc1cn(C2CCN(C(=O)c3ccc(Oc4ccccc4)cc3)CC2)c(=O)[nH]c1=O` as the compound, how does the IC50 read?
A: 353 µM

Q: Which IC50 does the source give for `Cc1cccc(CN2CCC(n3cc(C)c(=O)[nH]c3=O)CC2)c1` here?
A: 72 µM

Q: With `Cc1cn(C2CCN(Cc3ccc(N(C)C)cc3)CC2)c(=O)[nH]c1=O` as the compound, how does the IC50 read?
A: 328 µM

Q: With `Cc1cn(C2CN(Cc3ccc(Oc4ccccc4)cc3)C2)c(=O)[nH]c1=O` as the compound, how does the IC50 read?
A: 832 µM

Q: For `Cc1cn(C2CCN(Cc3ccc4ccccc4c3)CC2)c(=O)[nH]c1=O`, which IC50 is on record?
A: 20 µM

Q: With `Cc1cn(C2CCN(Cc3ccnc4ccccc34)CC2)c(=O)[nH]c1=O` as the compound, how does the IC50 read?
A: 25 µM

Q: With `Cc1cn(C2CCN(Cc3ccccn3)CC2)c(=O)[nH]c1=O` as the compound, how does the IC50 read?
A: 96 µM

tested on: Mycobacterium tuberculosis; assay: Inhibition of Mycobacterium tuberculosis TMPK expressed in Escherichia coli BLi5 at 0.8 mM using dTMP as substrate in presence of ATP by spectrophotometric based LDH/PK/nucleoside diphosphate kinase enzyme coupled assay

Q: Which inhibition does the source give for `Cc1cn(CC2CCN(Cc3cccc(Oc4ccccc4)c3)CC2)c(=O)[nH]c1=O` here?
A: inactive
